How the values were obtained:
[1] = tested on: HIV-1 LTR; experiment: HIV-1 LTR-CAT assay in HCT116 WT cells; type: cell-based; conditions: Flavopiridol, CR8#13, F07#13 100nM, 9AA 1000nM, 48hrs
In short: (§1)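 HIV-1 LTR-CAT plasmid was transfected into HCT116 cells with or without pc-Tat. Six hours later, cells were treated with DMSO or test compound and incubated 48hrs at 37°C in complete DMEM. Dicer-/- extract was used at one tenth the amount of WT extract.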

[2] = tested on: infected ACH2, J1.1, OM10.1, U1 and uninfected CEM, Jurkat T-cells, and U937 cells; experiment: MTT assay on infected and uninfected cells; type: cell-based; conditions: 50nM and 10μM
In short: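 Cell viability was measured by MTT assay at 50nM and at a high drug level. Uninfected CEM, Jurkat and U937 cells were grown in RPMI 1640 with FBS, L-glutamine and penicillin/streptomycin at 37°C, 5% CO2.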

[3] = cited from earlier work
[4] = tested on: HIV-1 in T-cells; conditions: ref Agbottah et al, 2005; cited from earlier work
[5] = tested on: HIV-1 in monocytes; conditions: ref Agbottah et al, 2005; cited from earlier work
[6] = tested on: HIV-1 (pNL4.3); experiment: Reverse transcriptase assay, pNL4.3 electroporated U937 cells; type: cell-based; conditions: Flavopiridol 200nM, 48 hours post drug treatment
[7] = tested on: HIV-1 LTR; experiment: HIV-1 LTR-CAT assay in HCT116 Dicer-/- cells; type: cell-based; conditions: HCT116 Dicer-/- compared with HCT116 WT; 100nM; 48hrs
In short: as §1

[8] = tested on: HIV-1 LTR; experiment: ChIP assay on the HIV-1 LTR in TZM-bl cells; type: cell-based; conditions: TSA for 7 days
In short: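 TZM-bl cells carry an integrated HIV-1 LTR and were grown in DMEM with 10% FBS, 2mM L-glutamine and antibiotics. Cells were treated 7 days with sub-lethal TSA, then switched to complete medium and transfected with TAR-WT or control TAR-D RNA. ChIP was done on day 8 with HDAC-1 and Ago2 antibodies. Precipitated DNA was amplified with 0.1uM HIV-1 LTR primers.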

[9] = tested on: HIV-1 LTR; experiment: Luciferase assay in TSA treated TZM-bl cells; type: cell-based; conditions: TSA treatment
In short: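 TZM-bl cells, which carry a stably integrated HIV-1 LTR-luciferase reporter, were treated with TSA for 7 days and then with test compound. Firefly luciferase activity was measured with the BrightGlo Luciferase Assay.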

Nc1c2ccccc2nc2ccccc12 [9AA, 9-Aminoacridine]
Inhibition of Tat-mediated HIV-1 LTR transcription (CAT assay) [1]: moderate effects

CC[C@H](CO)Nc1nc(NCc2ccc(-c3ccccn3)cc2)c2ncn(C(C)C)c2n1 [CR8]
Cell killing of uninfected cells (MTT assay) [2]: some cell killing of uninfected cells
Potency relative to Cyc202 [3]: roughly 25 times

CC[C@H](CO)Nc1nc(NCc2ccccc2)c2ncn(C(C)C)c2n1 [Cyc202, R-roscovitine]
Inhibition of HIV-1 in T-cells [4]: effective inhibitor
Inhibition of HIV-1 in monocytes [5]: not in monocytes

CN1CC[C@H](c2c(O)cc(O)c3c(=O)cc(-c4ccccc4Cl)oc23)[C@H](O)C1 [Flavopiridol]
Inhibition of Tat-mediated HIV-1 LTR transcription (CAT assay) [1]: inhibited viral transcription significantly better in cells that contained Dicer
RT levels in supernatant [6]: able to decrease RT levels in both cell lines
Inhibition of Tat-mediated HIV-1 LTR transcription (CAT assay) [7]: less potent

CC(/C=C/C(=O)NO)=C\[C@@H](C)C(=O)c1ccc(N(C)C)cc1 [TSA, Trichostatin-A]
Association of HDAC-1 and Ago2 with the HIV-1 LTR (ChIP) [8]: association was lost
Luciferase activity of integrated HIV-1-Luc [9]: increased Luciferase activity

— article PMC2902143 (Journal of RNAi and Gene Silencing : An International …, 2010)
